Test results reported in PubChem BioAssay.
Activity calls are given as the source filed them.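 The calls were made as follows, unless noted: active = fluorescence slope higher than the sample average by over 3 SD (cut at about -0.22 in these data, passing the limit was not always enough); inactive = the rest.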

Legend:
[1] = inhibitors of TNFa-induced NFkB p65 translocation, primary screen, imaging, HUVEC, MLSMR starter and 10KST1 sets (AID 438;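 active = inhibition above 20% together with a positive visual image hit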;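 also: compound added about 3h40 before a 20 min TNFalpha stimulation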;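 as to inhibition: signal is the nuclear over cytoplasmic p65 intensity ratio per well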); settings: HUVEC TNFa-induced p65 nuclear translocation; cell count: measured here: nuclei count (cytotoxicity indicator), at 2.08 µM; inhibition: at 2 µM, stronger effect = higher value, 0% TNFa-plus-vehicle, 100% no-TNFa wells
[2] = inhibitors of E-selectin induction by TNFa, primary screen, imaging, HUVEC, immunofluorescence, MLSMR starter and 10KST1 sets (AID 487;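 active = visually confirmed hit in the image check and inhibition above 20%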;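 as to inhibition: signal is fraction of cell area covered by stained E-selectin grains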;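 as to nuclei count: 100% = median nuclei count of all wells on the same plate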); settings: HUVEC TNFalpha-induced E-selectin immunofluorescence imaging, at 2 µM; inhibition: stronger effect = higher value; nuclei count: measured here: cell number, toxicity
[3] = DUSP6 inhibitors restoring Erk phosphorylation by chemical complementation, primary imaging in DUSP6-transfected HeLa (AID 609;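 active = compounds giving at least 50% inhibition in the cell-based MKP-3 phosphatase rescue imaging test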;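 as to inhibition: phospho-Erk level distribution per well compared with pooled transfected vehicle control wells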); settings: HeLa MKP-3 transfected, phospho-Erk imaging KS statistic, at 10 µM, cells stimulated with TPA for 15 min
[4] = target: Dual specificity protein phosphatase 6 (Homo sapiens) (UniProt Q16828); assay: as above; settings: HeLa MKP-3 transfected, phospho-Erk imaging KS statistic; at 10 µM; stronger effect = higher value; cells stimulated with TPA for 15 min
[5] = target: Voltage-gated potassium channel subunit beta-2 (Rattus norvegicus) (UniProt P62483); assay: KvBeta enzyme negative modulators, primary screen, biochemical, NADPH fluorescence (AID 622); settings: recombinant KvBeta, 4-cyanobenzaldehyde reduction, at 10 µM, stronger effect = higher value;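 also: slope of raw intensity against log time taken from 70 to 1610 s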
[6] = target: Voltage-gated potassium channel subunit beta-2 (Rattus norvegicus) (UniProt P62483); assay: KvBeta positive modulators, primary screen, biochemical, NADPH fluorescence (AID 623;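 active = NADPH fluorescence slope more negative than the mean of all samples by about 3 SD, 99.7% confidence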;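 also: fluorescence intensity change per second fitted from 20 to 320 s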); settings: Recombinant KvBeta, NADPH fluorescence decrease slope, 10 min; at 10 µM; stronger effect = lower value
[7] = target: Alpha-2C adrenergic receptor (Homo sapiens) (UniProt P18825); assay: modulators of alpha2C/GIRK thallium flux, primary screen, cell-based, HEK293 alpha2C/GIRK1/2 (AID 624;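 active = fluorescence slope after compound addition differing from the mean of all screened samples at 99.7% confidence, in either direction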;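 also: slope of fluorescence ratio to pre-addition baseline per second over 15 to 24 s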); settings: thallium flux BTC fluorescence, at 10 µM, actives lie on both sides
[8] = inhibitors of larval lipid processing in zebrafish, primary screen, whole organism, PED6 fluorescence, gall bladder and intestine (AID 686;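 active = a full or partial loss of lipid-probe fluorescence in the fish gall bladder, intestine or both, judged by eye; inactive = no fluorescence loss, or compound toxic to the fish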;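 also: larvae 5 to 7 days old with five fish per well; signal comes from phospholipase A2 cleavage of quenched PED6 carried via bile; overnight exposure to compound and PED6 before scoring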); settings: Zebrafish larvae PED6 lipid processing, fluorescence scoring; screened at 20 µM (by protocol)
Summary of the method: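 Doses: 20 µM single dose. Test system: live zebrafish larvae aged 5-7 days, whole organism. Quantity: five larvae per well. Measured by: By-eye fluorescence microscopy. Reagent: ingested quenched lipid PED6 at 100 nM. Read-out: visual per-well fluorescence inhibition score. Times: overnight exposure of larvae to compound plus PED6.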

[9] = inhibitors of Chlamydomonas gravitaxis, primary screen, whole organism, Chlamydomonas reinhardtii, WT vs cilia-less mutant, absorbance, 96-well (AID 463189;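 active = inhibition at or above 50% relative to wild type and mutant plate controls; inactive = inhibition below 50%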;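 also: 0% = wild type cc124 cells in DMSO and 100% = ciliumless bld1 mutant cells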); settings: OD600 absorbance, 2 days, at 10 µM, stronger effect = higher value
[10] = measured here: cell density z-score
[11] = measured here: nuclear c-Myc green intensity z-score
[12] = measured here: nuclear pErk red intensity z-score, stronger effect = higher value

Alpha-2C adrenergic receptor (Homo sapiens), sequence (P18825 whole entry, looked up): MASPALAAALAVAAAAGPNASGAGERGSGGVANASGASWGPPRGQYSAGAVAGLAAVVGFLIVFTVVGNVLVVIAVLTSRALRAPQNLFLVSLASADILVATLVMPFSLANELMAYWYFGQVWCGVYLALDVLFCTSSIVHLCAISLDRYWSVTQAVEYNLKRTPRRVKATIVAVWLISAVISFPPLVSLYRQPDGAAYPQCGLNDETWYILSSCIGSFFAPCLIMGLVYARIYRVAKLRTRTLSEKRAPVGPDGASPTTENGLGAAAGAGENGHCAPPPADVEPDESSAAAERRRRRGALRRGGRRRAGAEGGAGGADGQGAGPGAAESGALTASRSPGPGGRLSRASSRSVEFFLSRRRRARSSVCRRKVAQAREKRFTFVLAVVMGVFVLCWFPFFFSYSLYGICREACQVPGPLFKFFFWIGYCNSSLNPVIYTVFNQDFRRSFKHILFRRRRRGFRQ
Voltage-gated potassium channel subunit beta-2 (Rattus norvegicus), sequence (P62483 whole entry, looked up): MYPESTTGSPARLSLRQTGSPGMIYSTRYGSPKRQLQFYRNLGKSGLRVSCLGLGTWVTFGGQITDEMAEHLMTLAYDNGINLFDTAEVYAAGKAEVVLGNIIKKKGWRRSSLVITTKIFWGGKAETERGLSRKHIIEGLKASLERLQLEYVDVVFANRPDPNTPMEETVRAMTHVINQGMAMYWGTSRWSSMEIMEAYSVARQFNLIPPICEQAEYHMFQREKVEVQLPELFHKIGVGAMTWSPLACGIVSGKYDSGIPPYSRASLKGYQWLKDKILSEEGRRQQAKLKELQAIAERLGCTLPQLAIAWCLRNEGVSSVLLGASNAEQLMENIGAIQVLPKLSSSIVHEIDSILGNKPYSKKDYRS
Dual specificity protein phosphatase 6 (Homo sapiens), sequence (Q16828 whole entry, looked up): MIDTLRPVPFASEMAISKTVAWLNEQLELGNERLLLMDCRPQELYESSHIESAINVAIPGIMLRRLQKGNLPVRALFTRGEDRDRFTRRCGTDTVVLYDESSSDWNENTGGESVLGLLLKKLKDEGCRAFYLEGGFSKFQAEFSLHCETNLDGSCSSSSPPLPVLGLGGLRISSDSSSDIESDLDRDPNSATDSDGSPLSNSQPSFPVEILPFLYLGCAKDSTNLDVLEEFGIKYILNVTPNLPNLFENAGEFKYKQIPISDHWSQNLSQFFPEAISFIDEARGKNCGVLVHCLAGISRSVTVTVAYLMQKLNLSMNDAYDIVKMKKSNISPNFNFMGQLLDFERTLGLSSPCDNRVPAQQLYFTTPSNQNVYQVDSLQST

## Cc1nn(-c2cccc(Cl)c2)c2c1C(c1ccncc1)C(C#N)=C(N)O2 (centres undefined)
[1]
  cell count: 374
  inhibition: -13.7% (inactive)
[2]
  inhibition: -56% (inactive)
  nuclei count: 98.8%
[3]; [10]
  z-score: -2.16
[3]; [11]
  z-score: -0.307
[3]; [12]
  z-score: -1.54
[4]
  inhibition: 2.46% (inactive)
[5]
  fluorescence slope: -0.382 (inactive)
[6]
  NADPH fluorescence slope: 4.7e-05 (inactive)
[7]
  slope: 0.00526 (inactive)
[8]
  outcome: inactive
[9]
  inhibition: -1.15% (inactive)

## CC1CN(c2oc(-c3ccccc3Cl)nc2C#N)CC(C)O1 (centres undefined)
[1]
  cell count: 355
  inhibition: -5.2% (inactive)
[2]
  inhibition: -154% (inactive)
  nuclei count: 83.5%
[3]; [10]
  z-score: -0.0257
[3]; [11]
  z-score: -0.411
[3]; [12]
  z-score: -1.37
[4]
  inhibition: -0.159% (inactive)
[5]
  fluorescence slope: -0.433 (inactive)
[6]
  NADPH fluorescence slope: -9.2e-06 (inactive)
[7]
  slope: 0.00575 (inactive)
[8]
  outcome: inactive
[9]
  inhibition: -9.38% (inactive)

## CCOC(=O)c1cnc(SC2CC(=O)N(c3cccc(OC)c3)C2=O)nc1N (centres undefined)
[1]
  cell count: 591
  inhibition: -4.7% (inactive)
[2]
  inhibition: -23.7% (inactive)
  nuclei count: 155%
[3]; [10]
  z-score: 0.0661
[3]; [11]
  z-score: -0.104
[3]; [12]
  z-score: -0.161
[4]
  inhibition: -8.76% (inactive)
[5]
  fluorescence slope: -0.317 (inactive)
[6]
  NADPH fluorescence slope: -9.7e-06 (inactive)
[7]
  slope: 0.00504 (inactive)
[8]
  outcome: inactive
[9]
  inhibition: -8.83% (inactive)

## CC1CCc2cc(F)cc3c(O)c(C(=O)NCc4ccco4)c(=O)n1c23 (centres undefined)
[1]
  cell count: 531
  inhibition: -4.5% (inactive)
[2]
  inhibition: -39.2% (inactive)
  nuclei count: 138%
[3]; [10]
  z-score: -0.138
[3]; [11]
  z-score: 1.87
[3]; [12]
  z-score: -4.17
[4]
  inhibition: 5.26% (inactive)
[5]
  fluorescence slope: -0.329 (inactive)
[6]
  NADPH fluorescence slope: 4e-05 (inactive)
[7]
  slope: 0.00603 (inactive)
[8]
  outcome: inactive
[9]
  inhibition: 6.44% (inactive)

## COc1cc(OC)cc(C(=O)N2CCC(N3CCN(c4ccccc4)CC3)CC2)c1
[1]
  cell count: 382
  inhibition: -13.9% (inactive)
[2]
  inhibition: -114% (inactive)
  nuclei count: 122%
[3]; [10]
  z-score: 1.61
[3]; [11]
  z-score: -0.715
[3]; [12]
  z-score: -0.404
[4]
  inhibition: 12.7% (inactive)
[5]
  fluorescence slope: -0.342 (inactive)
[6]
  NADPH fluorescence slope: 5.8e-05 (inactive)
[7]
  slope: 0.00556 (inactive)
[8]
  outcome: inactive
[9]
  inhibition: -4.18% (inactive)

## CN(C)c1ccc(C=NCCC2(O)CCOC(C)(C)C2)cc1 (centres undefined)
[1]
  cell count: 326
  inhibition: -27% (inactive)
[2]
  inhibition: -218% (inactive)
  nuclei count: 173%
[3]; [10]
  z-score: -0.673
[3]; [11]
  z-score: -1.17
[3]; [12]
  z-score: -0.362
[4]
  inhibition: 8.76% (inactive)
[5]
  fluorescence slope: -0.416 (inactive)
[6]
  NADPH fluorescence slope: -0.000167 (inactive)
[7]
  slope: 0.00576 (inactive)
[8]
  outcome: inactive
[9]
  inhibition: -4.27% (inactive)

## c1ccc(-c2nn3c(C4CCCCC4)nnc3s2)cc1
[1]
  cell count: 527
  inhibition: -1.4% (inactive)
[2]
  inhibition: -81.3% (inactive)
  nuclei count: 142%
[3]; [10]
  z-score: -0.66
[3]; [11]
  z-score: 0.347
[3]; [12]
  z-score: 1.15
[4]
  inhibition: -18.6% (inactive)
[5]
  fluorescence slope: -0.435 (inactive)
[6]
  NADPH fluorescence slope: -8.4e-05 (inactive)
[7]
  slope: 0.00411 (inactive)
[8]
  outcome: inactive
[9]
  inhibition: 6.49% (inactive)

## COc1ccc(NC(=O)Nc2cccc(C(=O)N3CCOCC3)c2)cc1OC
[1]
  cell count: 543
  inhibition: 0% (inactive)
[2]
  inhibition: -176% (inactive)
  nuclei count: 131%
[3]; [10]
  z-score: 0.702
[3]; [11]
  z-score: -0.546
[3]; [12]
  z-score: -0.00586
[4]
  inhibition: 12.3% (inactive)
[5]
  fluorescence slope: -0.527 (inactive)
[6]
  NADPH fluorescence slope: -7.4e-05 (inactive)
[7]
  slope: 0.00529 (inactive)
[8]
  outcome: inactive
[9]
  inhibition: 12.3% (inactive)

## COc1cc(-c2nn3c(-c4ccccn4)nnc3s2)cc(OC)c1OC
[1]
  cell count: 600
  inhibition: -13.9% (inactive)
[2]
  inhibition: -249% (inactive)
  nuclei count: 171%
[3]; [10]
  z-score: 1.12
[3]; [11]
  z-score: -1.51
[3]; [12]
  z-score: 0.045
[4]
  inhibition: -2.47% (inactive)
[5]
  fluorescence slope: -0.449 (inactive)
[6]
  NADPH fluorescence slope: -0.000128 (inactive)
[7]
  slope: 0.00656 (inactive)
[8]
  outcome: inactive
[9]
  inhibition: 13.6% (inactive)

## Fc1ccc2[nH]c3c(N4CCN(Cc5ccc6c(c5)OCO6)CC4)ncnc3c2c1
[1]
  cell count: 523
  inhibition: -4.5% (inactive)
[2]
  inhibition: -93.3% (inactive)
  nuclei count: 169%
[3]; [10]
  z-score: 0.499
[3]; [11]
  z-score: 0.133
[3]; [12]
  z-score: -0.391
[4]
  inhibition: -1.12% (inactive)
[5]
  fluorescence slope: -0.311 (inactive)
[6]
  NADPH fluorescence slope: 3.2e-05 (inactive)
[7]
  slope: 0.00448 (inactive)
[8]
  outcome: inactive; toxic
[9]
  inhibition: 58.4% (active)

## CCSc1nnc(N(CCC(=O)O)CCC(=O)O)s1
[1]
  cell count: 371
  inhibition: -10.5% (inactive)
[2]
  inhibition: -116% (inactive)
  nuclei count: 155%
[3]; [10]
  z-score: 0.0345
[3]; [11]
  z-score: 0.0362
[3]; [12]
  z-score: -1.04
[4]
  inhibition: 7.48% (inactive)
[5]
  fluorescence slope: -0.422 (inactive)
[6]
  NADPH fluorescence slope: -2.2e-05 (inactive)
[7]
  slope: 0.00562 (inactive)
[8]
  outcome: inactive
[9]
  inhibition: -5.02% (inactive)

## CCCC(=O)Nc1sc2c(c1C#N)CCCC2
[1]
  cell count: 385
  inhibition: 7.8% (inactive)
[2]
  inhibition: -83.9% (inactive)
  nuclei count: 110%
[3]; [10]
  z-score: -0.165
[3]; [11]
  z-score: 0.756
[3]; [12]
  z-score: -2.32
[4]
  inhibition: 3.56% (inactive)
[5]
  fluorescence slope: -0.445 (inactive)
[6]
  NADPH fluorescence slope: -0.000372 (inactive)
[7]
  slope: 0.00647 (inactive)
[8]
  outcome: inactive
[9]
  inhibition: -10.7% (inactive)

## COCCN(C(=O)Nc1ccccc1)c1ccccc1C
[1]
  cell count: 443
  inhibition: -5.7% (inactive)
[2]
  inhibition: -107% (inactive)
  nuclei count: 186%
[3]; [10]
  z-score: -1.02
[3]; [11]
  z-score: -0.17
[3]; [12]
  z-score: -0.3
[4]
  inhibition: -3.95% (inactive)
[5]
  fluorescence slope: -0.32 (inactive)
[6]
  NADPH fluorescence slope: 6.1e-06 (inactive)
[7]
  slope: 0.00472 (inactive)
[8]
  outcome: inactive
[9]
  inhibition: -5.98% (inactive)
